Measurements: ChEMBL document CHEMBL4041548, “Ester Prodrugs of IHVR-19029 with Enhanced Oral Exposure and Prevention of Gastrointestinal Glucosidase Interaction” (ACS Med Chem Lett, 2017)
pEC50, pIC50: −log10 of the molar value. Active and inactive are the calls of the source. The calls are words filed in the database; no cut-off is given here.

Columns and labels:
[1] = Inhibition of endoplasmic reticulum alpha-glucosidase in HEK293 cells infected with DENV assessed as reduction in viral infection; format: cell-based; details: Homo sapiens
[2] = Stability in simulated gastric fluid assessed as parent compound remaining at 5 uM measured after 4 hrs by LC-MS/MS analysis
How it was run: (§1)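 Chemical stability assessed by incubation in simulated gastric fluid and simulated intestinal fluid; percent of compound remaining was measured.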

[3] = Stability in simulated intestinal fluid assessed as parent compound remaining at 5 uM measured after 4 hrs by LC-MS/MS analysis; how it was run: as §1
[4] = Metabolic stability in human intestinal S9 fraction assessed as parent compound level at 200 uM measured after 1 hr in presence or absence of NADPH by LC-MS/MS analysis; format: ADME, Intestine; details: read-out: Stability
How it was run: (§2)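 Compounds incubated with intestinal S9 fraction for 1 h. Percent prodrug remaining and percent conversion to the parent were measured.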

[5] = Metabolic stability in mouse intestinal S9 fraction assessed as parent compound level at 200 uM measured after 1 hr in presence or absence of NADPH by LC-MS/MS analysis; format: ADME, Intestine; details: read-out: Stability; how it was run: as §2
[6] = Inhibition of pig liver endoplasmic reticulum alpha glucosidase-1 using 4-methylumbelliferyl-alpha-D-glucoside as substrate measured after 90 mins by fluorescence analysis; parameters: species or system Sus scrofa
[7] = Inhibition of pig liver endoplasmic reticulum alpha glucosidase-2 using 4-methylumbelliferyl-alpha-D-glucoside as substrate measured after 60 mins by fluorescence analysis; parameters: species or system Sus scrofa
Bos taurus = organism: Bos taurus; experiment: Inhibition of endoplasmic reticulum alpha-glucosidase in MDBK cells infected with Bovine Viral Diarrhea virus assessed as reduction in BVDV envelope glycoprotein E2 level at 3 to 100 uM by immunoblot analysis; format: cell-based
How it was run: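 MDBK cells infected with BVDV, then treated with various concentrations of the compounds. Cell lysates were run on SDS-PAGE and immunoblotted for the E2 envelope glycoprotein, looking for a mobility shift and lower intensity, with β-actin as internal control.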

[8] = Inhibition of endoplasmic reticulum alpha-glucosidase in human Huh7.5 cells infected with DENV assessed as reduction in viral growth by measuring DENV RNA level by qRT-PCR method; format: cell-based
How it was run: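 Huh7.5 cells infected with dengue virus and treated with a concentration series of the compounds (n = 4). DENV RNA was quantified by qRT-PCR and the EC50 was calculated.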

Liver [9] = experiment: Half life in pooled human liver microsomes at 200 uM by LC-MS/MS analysis; format: ADME, microsome; details: microsomes, 200 µM
How it was run: (§3)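 Prodrugs or parent incubated in pooled human or mouse liver microsomes for up to 60 min, with or without cofactor. Percent remaining and percent conversion to the parent were measured.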

Liver [10] = experiment: Half life in pooled mouse liver microsomes at 200 uM by LC-MS/MS analysis; format: ADME, microsome; details: microsomes, 200 µM; how it was run: as §3
[11] = Metabolic stability in pooled human liver microsomes assessed as parent compound remaining at 200 uM measured after 60 mins in presence of NADPH and UDPGA by LC-MS/MS analysis; format: ADME, microsome; details: read-out: Stability; how it was run: as §3
Liver [12] = experiment: Metabolic stability in pooled human liver microsomes assessed as parent compound remaining at 200 uM measured after 60 mins by LC-MS/MS analysis; format: ADME, microsome; details: microsomes, 1 h, 200 µM; how it was run: as §3
[13] = Metabolic stability in pooled mouse liver microsomes assessed as parent compound remaining at 200 uM measured after 60 mins in presence of NADPH and UDPGA by LC-MS/MS analysis; format: ADME, microsome; details: read-out: Stability; how it was run: as §3
Liver [14] = experiment: Metabolic stability in pooled mouse liver microsomes assessed as parent compound remaining at 200 uM measured after 60 mins by LC-MS/MS analysis; format: ADME, microsome; details: microsomes, 1 h, 200 µM; how it was run: as §3
[15] = Metabolic stability in human plasma assessed as parent compound remaining at 5 uM measured after 2 hrs by LC-MS/MS analysis; format: ADME, cell-free; details: read-out: Stability
How it was run: (§4)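 Compounds incubated in human or mouse plasma for 2 h. Percent remaining and percent conversion to the parent were determined.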

[16] = Metabolic stability in mouse plasma assessed as parent compound remaining at 5 uM measured after 2 hrs by LC-MS/MS analysis; format: ADME, cell-free; details: read-out: Stability; how it was run: as §4
[17] = Tmax in BALB/c mouse at 25 mg/kg, po administered as single dose by LC-MS/MS analysis; format: ADME, organism-based; details: in vivo
How it was run: (§5)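 Male BALB/c mice dosed with the prodrugs or the parent orally (25 or 100 mg/kg) or intravenously (5 mg/kg). The parent compound was quantified in plasma and PK parameters were derived from it. The first sampling point was 5 min post-dose, and prodrugs were tracked up to 4 h.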

[18] = Tmax in BALB/c mouse at 100 mg/kg, po administered as single dose by LC-MS/MS analysis; format: ADME, organism-based; details: in vivo; how it was run: as §5
[19] = Cmax in BALB/c mouse at 5 mg/kg, iv as bolus administration by LC-MS/MS analysis; format: ADME, organism-based; parameters: dose 5 mg/kg, route intravenous; details: in vivo; how it was run: as §5
[20] = Cmax in BALB/c mouse at 25 mg/kg, po administered as single dose by LC-MS/MS analysis; format: ADME, organism-based; parameters: dose 25 mg/kg, route oral; details: in vivo; how it was run: as §5
[21] = Cmax in BALB/c mouse at 100 mg/kg, po administered as single dose by LC-MS/MS analysis; format: ADME, organism-based; parameters: dose 100 mg/kg, route oral; details: in vivo; how it was run: as §5
[22] = Half life in BALB/c mouse at 5 mg/kg, iv as bolus administration by LC-MS/MS analysis; format: ADME, organism-based; details: in vivo; how it was run: as §5
[23] = Half life in BALB/c mouse at 25 mg/kg, po administered as single dose by LC-MS/MS analysis; format: ADME, organism-based; details: in vivo; how it was run: as §5
[24] = Half life in BALB/c mouse at 100 mg/kg, po administered as single dose by LC-MS/MS analysis; format: ADME, organism-based; details: in vivo; how it was run: as §5
[25] = Clearance in BALB/c mouse at 5 mg/kg, iv as bolus administration by LC-MS/MS analysis; format: ADME, organism-based; details: in vivo; how it was run: as §5
[26] = Volume of distribution at steady state in BALB/c mouse at 5 mg/kg, iv as bolus administration by LC-MS/MS analysis; format: ADME, organism-based; details: in vivo, read-out: Vdss; how it was run: as §5
Mus musculus [27] = experiment: AUC(0 to infinity) in BALB/c mouse at 5 mg/kg, iv as bolus administration by LC-MS/MS analysis; format: ADME, organism-based; parameters: dose 5 mg/kg, time infinity, route intravenous; details: in vivo
Mus musculus [28] = experiment: AUC(0 to infinity) in BALB/c mouse at 25 mg/kg, po administered as single dose by LC-MS/MS analysis; format: ADME, organism-based; parameters: dose 25 mg/kg, time infinity, route oral; details: in vivo
Mus musculus [29] = experiment: AUC(0 to infinity) in BALB/c mouse at 100 mg/kg, po administered as single dose by LC-MS/MS analysis; format: ADME, organism-based; parameters: dose 100 mg/kg, time infinity, route oral; details: in vivo

SMILES: CCC(O)(CC)CCCCCCN1C[C@H](O)[C@@H](O)[C@H](O)[C@H]1CO
- pEC50 [1]: 5.66

SMILES: OC[C@@H]1[C@@H](O)[C@H](O)[C@@H](O)CN1CCCCCCOc1cc(F)ccc1F
- pEC50 [1]: 6.30

SMILES: OC[C@H]1NC[C@H](O)[C@@H](O)[C@@H]1O [DUVOGLUSTAT]
- pEC50 [1]: 3.44

SMILES: CCCCN1C[C@H](O)[C@@H](O)[C@H](O)[C@H]1CO [MIGLUSTAT]
- pEC50 [1]: 4.25

SMILES: CC(C)(C)NC(=O)N(CCCCCCN1C[C@H](O)[C@@H](O)[C@H](O)[C@H]1CO)C1CCCCC1
- Stability [2]: 109%
- Stability [3]: 114%
- remaining at 1 h, 200 µM [4]: 76 to 95%
- remaining at 1 h, 200 µM [5]: 76 to 95%
- pIC50 [6]: 6.09
- pIC50 [7]: 4.56
- inhibition (Bos taurus): Active
- pEC50 [8]: 5.39
- t1/2 (Liver [9]): 1.73 h
- t1/2 (Liver [10]): 1.57 h
- remaining at 1 h, 200 µM [11]: 68%
- Stability (Liver [12]): 99%
- remaining at 1 h, 200 µM [13]: 63%
- Stability (Liver [14]): 96%
- remaining at 2 h, 5 µM [15]: 109%
- remaining at 2 h, 5 µM [16]: 93%
- Tmax [17]: 0.25 h
- Tmax [18]: 0.5 h
- Cmax [19]: 2840 ng/mL
- Cmax [20]: 184 ng/mL
- Cmax [21]: 915 ng/mL
- half-life [22]: 0.98 h
- half-life [23]: 5.19 h
- half-life [24]: 5.46 h
- clearance [25]: 70 mL/min/kg
- Vd [26]: 2.13 L/kg
- AUC (Mus musculus [27]): 1191 ng·mL·h
- AUC (Mus musculus [28]): 150 ng·mL·h
- AUC (Mus musculus [29]): 996 ng·mL·h
- pEC50 [1]: 5.92

SMILES: CCCCCCCCCN1C[C@H](O)[C@@H](O)[C@H](O)[C@H]1CO
- pEC50 [1]: 5.15
